The results in this text go back to ChEMBL document CHEMBL1122688, “Antimycotic azoles. 7. Synthesis and antifungal properties of a series of novel triazol-3-ones” (1984).

One assay relates to Saprolegnia. Nature of the assay: In vitro antifungal activity against Saprolegnia sp. The format is functional. The gist of the method:
(§1)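 Fungal growth-inhibition screen (Godefroi method) against dermatophytes, yeasts, moulds and other fungi. The value is the lowest concentration (µg/mL) giving total inhibition of growth, tested up to 100 µg/mL.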

Assay [1] in a line: In vivo activity against vaginal candidoses in rats, measured as the ratio of animals cured/animals infected (C/I) at dose 2.5 mg/kg; C/I = 0/2. It is filed as functional.
The next assay concerns Phialophora verrucosa. Kind of assay: In vitro antifungal activity against Phialophora verrucosa. It is filed as functional. The procedure, abridged:
as §1

A further assay relates to Sporothrix schenckii. Kind of assay: In vitro antifungal activity against Sporothrix schenck ii. It is filed as functional. The gist of the method:
as §1

The next assay concerns Candida albicans. Nature of the assay: In vitro antifungal activity against Candida albicans. It is filed as functional. The gist of the method: as §1
The nature of assay [2]: In vivo activity against microsporosis guinea pig, measured as the ratio of animals cured/animals infected (C/I) at dose 2.5 mg/kg; C/I = 0/2. It is filed as functional.
The test system of a further assay is Cryptococcus neoformans. Nature of the assay: In vitro antifungal activity against Cryptococcus neoformans. The format is functional. The gist of the method: as §1
For another assay, the system named is Trichophyton rubrum. Kind of assay: In vitro antifungal activity against Trichophyton rubrum. It is filed as functional. The procedure, abridged: as §1
The test system of a further assay is Trichophyton benhamiae. Nature of the assay: In vitro antifungal activity against Trichophyton mentagrophytes. The format is functional, Arthroderma benhamiae. The gist of the method:
as §1

The nature of assay [3]: In vivo activity against microsporosis guinea pig, measured as the ratio of animals cured/animals infected (C/I) at dose 10 mg/kg; C/I = 2/4. It is filed as functional.
Another assay relates to Microsporum canis. Nature of the assay: In vitro antifungal activity against Microsporum canis. The format is functional. The gist of the method:
as §1

The subject of another assay is Aspergillus fumigatus. Kind of assay: In vitro antifungal activity against Aspergillus fumigatus. The format is functional. The gist of the method: as §1
Another assay concerns Candida tropicalis. Nature of the assay: In vitro antifungal activity against Candida tropicalis. It is filed as functional. The gist of the method:
as §1

A short description of assay [4]: In vitro antifungal activity against Mucor sp. The format is functional. The procedure, abridged: as §1
Assay [5] is described as follows: In vivo activity against microsporosis guinea pig, measured as the ratio of animals cured/animals infected (C/I) at dose 10 mg/kg; C/I = 5/6. It is filed as functional.
Assay [6] in a line: In vivo activity against microsporosis guinea pig, measured as the ratio of animals cured/animals infected (C/I) at dose 1.25 mg/kg; C/I = 0/6. It is filed as functional.
The nature of assay [7]: In vivo activity against microsporosis guinea pig, measured as the ratio of animals cured/animals infected (C/I) at dose 2.5 mg/kg; C/I = 1/6. The format is functional.
A short description of assay [8]: In vivo activity against vaginal candidoses in rats, measured as the ratio of animals cured/animals infected (C/I) at dose 2.5 mg/kg; C/I = 1/6. It is filed as functional.
Assay [9] is described as follows: In vivo activity against microsporosis guinea pig, measured as the ratio of animals cured/animals infected (C/I) at dose 10 mg/kg; C/I = 1/2. It is filed as functional.
The nature of assay [10]: In vivo activity against microsporosis guinea pig, measured as the ratio of animals cured/animals infected (C/I) at dose 10 mg/kg; C/I = 2/6. It is filed as functional.
Assay [11] is described as follows: In vivo activity against vaginal candidoses in rats, measured as the ratio of animals cured/animals infected (C/I) at dose 2.5 mg/kg; C/I = 6/6. The format is functional.
A short description of assay [12]: In vivo activity against microsporosis guinea pig, measured as the ratio of animals cured/animals infected (C/I) at dose 1.25 mg/kg; C/I = 0/8. The format is functional.
Assay [13] in a line: In vivo activity against microsporosis guinea pig, measured as the ratio of animals cured/animals infected (C/I) at dose 2.5 mg/kg; C/I = 0/8. It is filed as functional.
A short description of assay [14]: In vivo activity against vaginal candidoses in rats, measured as the ratio of animals cured/animals infected (C/I) at dose 0.63 mg/kg; C/I = 4/11. The format is functional.
The nature of assay [15]: In vivo activity against vaginal candidoses in rats, measured as the ratio of animals cured/animals infected (C/I) at dose 1.25 mg/kg; C/I = 6/6. The format is functional.
Assay [16] can be described thus: In vivo activity against vaginal candidoses in rats, measured as the ratio of animals cured/animals infected (C/I) at dose 10 mg/kg; C/I = 10/12. The format is functional.
A short description of assay [17]: In vivo activity against microsporosis guinea pig, measured as the ratio of animals cured/animals infected (C/I) at dose 2.5 mg/kg; C/I = 3/10. The format is functional.
The nature of assay [18]: In vivo activity against vaginal candidoses in rats, measured as the ratio of animals cured/animals infected (C/I) at dose 0.63 mg/kg; C/I = 4/12. The format is functional.
The nature of assay [19]: In vivo activity against vaginal candidoses in rats, measured as the ratio of animals cured/animals infected (C/I) at dose 2.5 mg/kg; C/I = 13/15. The format is functional.
A further assay deals with Rattus norvegicus. Nature of the assay: In vivo activity against vaginal candidoses in rats, measured as the ratio of animals cured/animals infected (C/I) at dose 1.25 mg/kg; C/I = 16/18. The format is functional.
The nature of assay [20]: In vivo activity against microsporosis guinea pig, measured as the ratio of animals cured/animals infected (C/I) at dose 10 mg/kg; C/I = 4/8. The format is functional.
Assay [21] in a line: In vivo activity against vaginal candidoses in rats, measured as the ratio of animals cured/animals infected (C/I) at dose 1.25 mg/kg; C/I = 0/2. It is filed as functional.
A short description of assay [22]: In vivo activity against vaginal candidoses in rats, measured as the ratio of animals cured/animals infected (C/I) at dose 2.5 mg/kg; C/I = 4/6. The format is functional.
Assay [23] in a line: In vivo activity against vaginal candidoses in rats, measured as the ratio of animals cured/animals infected (C/I) at dose 10 mg/kg; C/I = 4/4. The format is functional.

Some results are limits rather than exact numbers.

As for `CC(C)n1ncn(-c2ccc(N3CCN(c4ccc(OC[C@@H]5COC(Cn6ccnc6)(c6ccc(Cl)cc6Cl)O5)cc4)CC3)cc2)c1=O` (stereo not given in full), the Inhibition was more than 100 µg/mL in the assay with Saprolegnia; more than 100 µg/mL in the assay on Phialophora verrucosa; more than 100 µg/mL in the assay with Sporothrix schenckii; 100 µg/mL with Candida albicans; more than 100 µg/mL in the assay on Cryptococcus neoformans; 100 µg/mL in the assay with Trichophyton rubrum. The Inhibition with Trichophyton benhamiae is 100 µg/mL; in the assay with Microsporum canis it was more than 100 µg/mL; in the assay on Aspergillus fumigatus, more than 100 µg/mL; in the assay on Candida tropicalis it was 100 µg/mL; in assay [4] it was more than 100 µg/mL. Also, the C/I ratio in [1] was 0; in [2], 0; in [3], 0.5.
On to `Cc1nn(C(C)C)c(=O)n1-c1ccc(N2CCN(c3ccc(OC[C@@H]4COC(Cn5ccnc5)(c5ccc(Cl)cc5Cl)O4)cc3)CC2)cc1` (stereo not given in full), for which the Inhibition in the assay with Saprolegnia was more than 100 µg/mL; in the assay on Phialophora verrucosa, more than 100 µg/mL; in the assay on Sporothrix schenckii, more than 100 µg/mL; with Candida albicans, 100 µg/mL; with Cryptococcus neoformans, more than 100 µg/mL; in the assay on Trichophyton rubrum, more than 100 µg/mL. The Inhibition is 100 µg/mL in the assay with Trichophyton benhamiae; more than 100 µg/mL in the assay on Microsporum canis; more than 100 µg/mL in the assay on Aspergillus fumigatus; 1 µg/mL in the assay with Candida tropicalis; more than 100 µg/mL in assay [4]. Besides, the C/I ratio turned out to be 0.833 in [5], 0 in assay [6], 1 in [7] and 1 in assay [8].
With `CCC(C)n1ncn(-c2ccc(N3CCN(c4ccc(OC[C@@H]5COC(Cn6ccnc6)(c6ccc(Cl)cc6Cl)O5)cc4)CC3)cc2)c1=O` (stereo not given in full), in assay [9], the C/I ratio is given as 1. Besides, the Inhibition in the assay with Saprolegnia was more than 100 µg/mL; in the assay with Phialophora verrucosa, 100 µg/mL; in the assay on Sporothrix schenckii it was more than 100 µg/mL; in the assay with Candida albicans it was more than 100 µg/mL; in the assay with Cryptococcus neoformans it was 10 µg/mL; in the assay with Trichophyton rubrum, 1 µg/mL. Further, the Inhibition with Trichophyton benhamiae was 1 µg/mL; with Microsporum canis it was more than 100 µg/mL; in the assay on Aspergillus fumigatus, 100 µg/mL; in the assay with Candida tropicalis, 1 µg/mL; in assay [4] it was more than 100 µg/mL.
Regarding `Cc1nn(CC(C)C)c(=O)n1-c1ccc(N2CCN(c3ccc(OC[C@@H]4COC(Cn5cncn5)(c5ccc(Cl)cc5Cl)O4)cc3)CC2)cc1` (stereo not given in full), the C/I ratio worked out at 0.333 in assay [10]; 1 in assay [11]; 0 in assay [12]; 0 in assay [13]; 0.364 in assay [14]; 1 in assay [15]. In addition, the Inhibition in the assay on Saprolegnia was more than 100 µg/mL; in the assay with Phialophora verrucosa, more than 100 µg/mL; in the assay on Sporothrix schenckii it was more than 100 µg/mL; with Candida albicans, 100 µg/mL; in the assay with Cryptococcus neoformans, 100 µg/mL; in the assay on Trichophyton rubrum, more than 100 µg/mL. For the same molecule, the Inhibition was 10 µg/mL in the assay on Trichophyton benhamiae; more than 100 µg/mL in the assay on Microsporum canis; more than 100 µg/mL with Aspergillus fumigatus; 1 µg/mL in the assay on Candida tropicalis; more than 100 µg/mL in assay [4].
Turning to `CC(C)CCn1ncn(-c2ccc(N3CCN(c4ccc(OC[C@@H]5COC(Cn6cncn6)(c6ccc(Cl)cc6Cl)O5)cc4)CC3)cc2)c1=O` (stereo not given in full), the C/I ratio was 1 in assay [9] and 0 in assay [1]. The Inhibition with Saprolegnia is more than 100 µg/mL; with Phialophora verrucosa, more than 100 µg/mL; with Sporothrix schenckii it was more than 100 µg/mL; in the assay on Candida albicans it was 100 µg/mL; in the assay on Cryptococcus neoformans, more than 100 µg/mL; with Trichophyton rubrum it was more than 100 µg/mL. Besides, the Inhibition is 100 µg/mL in the assay with Trichophyton benhamiae; more than 100 µg/mL in the assay on Microsporum canis; more than 100 µg/mL with Aspergillus fumigatus; more than 100 µg/mL in the assay with Candida tropicalis; more than 100 µg/mL in assay [4].
With `CCn1ncn(-c2ccc(N3CCN(c4ccc(OC[C@@H]5COC(Cn6cncn6)(c6ccc(Cl)cc6Cl)O5)cc4)CC3)cc2)c1=O` (stereo not given in full), the Inhibition was more than 100 µg/mL in the assay with Saprolegnia; more than 100 µg/mL with Phialophora verrucosa; more than 100 µg/mL in the assay with Sporothrix schenckii; 100 µg/mL in the assay on Candida albicans; 10 µg/mL in the assay with Cryptococcus neoformans; 1 µg/mL with Trichophyton rubrum. Also, the Inhibition in the assay with Trichophyton benhamiae was 1 µg/mL; in the assay on Microsporum canis it was more than 100 µg/mL; in the assay on Aspergillus fumigatus it was more than 100 µg/mL; with Candida tropicalis, 1 µg/mL; in assay [4] it was more than 100 µg/mL. In addition, the C/I ratio in assay [16] worked out at 0.833; in assay [12] it was 0; in [17] it was 0.3; in assay [18], 4; in [19], 0.867; in the assay on Rattus norvegicus it was 16. Also, the C/I ratio in [20] is 0.5.
For `CCCCn1ncn(-c2ccc(N3CCN(c4ccc(OC[C@@H]5COC(Cn6ccnc6)(c6ccc(Cl)cc6Cl)O5)cc4)CC3)cc2)c1=O` (stereo not given in full), the Inhibition with Saprolegnia was more than 100 µg/mL; in the assay with Phialophora verrucosa, more than 100 µg/mL; in the assay with Sporothrix schenckii it was more than 100 µg/mL; in the assay on Candida albicans it was 100 µg/mL; in the assay on Cryptococcus neoformans, more than 100 µg/mL; in the assay on Trichophyton rubrum, 10 µg/mL. The Inhibition in the assay on Trichophyton benhamiae is 100 µg/mL; with Microsporum canis, more than 100 µg/mL; in the assay on Aspergillus fumigatus, more than 100 µg/mL; in the assay with Candida tropicalis, 100 µg/mL; in assay [4], more than 100 µg/mL. The C/I ratio in assay [21] amounted to 0; in [22], 4.
With `CCCn1ncn(-c2ccc(N3CCN(c4ccc(OC[C@@H]5COC(Cn6ccnc6)(c6ccc(Cl)cc6Cl)O5)cc4)CC3)cc2)c1=O` (stereo not given in full), the Inhibition is more than 100 µg/mL with Saprolegnia; more than 100 µg/mL in the assay with Phialophora verrucosa; more than 100 µg/mL in the assay on Sporothrix schenckii; more than 100 µg/mL with Candida albicans; more than 100 µg/mL in the assay on Cryptococcus neoformans; 100 µg/mL with Trichophyton rubrum. In addition, the Inhibition with Trichophyton benhamiae was 100 µg/mL; in the assay on Microsporum canis, more than 100 µg/mL; in the assay with Aspergillus fumigatus it was more than 100 µg/mL; with Candida tropicalis it was more than 100 µg/mL; in assay [4] it was more than 100 µg/mL. Also, the C/I ratio in [1] amounted to 0; in [23], 1.
